Experimental data from paper PMC10694180 (Heliyon, 2023).
“Also recorded” adds a separate entry of the source. Where two headings read alike, the source gives them in different places. Each block holds one compound with its values, some of them ahead of it.

How the values were obtained:
[1] = test system: hypoxia induced ID8 mouse ovarian epithelial cell line; assay: MTT assay, hypoxia induced ovarian cancer cell line ID8; format: cell-based; settings: for inhibition of cell proliferation: ID8 cells, 50 μM concentration; for IC50: 72 h
Method in brief: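 Hypoxia-induced mouse ID8 ovarian epithelial cells were seeded in 96-well plates and exposed to test compound or control. MTT was added 72 h after drug addition, and the resuspended formazan was read by absorbance. Growth inhibition (%) = [1 − (A/B)] × 100, where A is treated wells and B is control wells; n = 3.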

[2] = biological target: Hypoxia-inducible factor 1-alpha (HIF-1α) (Mus musculus, UniProt Q61221); assay: Quantitative HIF-1α inhibitory assay; format: cell-based; settings: ELISA, cell extracts, 50 μM concentration (Fig. 3)
Hypoxia-inducible factor 1-alpha (HIF-1α), sequence (Q61221 whole entry): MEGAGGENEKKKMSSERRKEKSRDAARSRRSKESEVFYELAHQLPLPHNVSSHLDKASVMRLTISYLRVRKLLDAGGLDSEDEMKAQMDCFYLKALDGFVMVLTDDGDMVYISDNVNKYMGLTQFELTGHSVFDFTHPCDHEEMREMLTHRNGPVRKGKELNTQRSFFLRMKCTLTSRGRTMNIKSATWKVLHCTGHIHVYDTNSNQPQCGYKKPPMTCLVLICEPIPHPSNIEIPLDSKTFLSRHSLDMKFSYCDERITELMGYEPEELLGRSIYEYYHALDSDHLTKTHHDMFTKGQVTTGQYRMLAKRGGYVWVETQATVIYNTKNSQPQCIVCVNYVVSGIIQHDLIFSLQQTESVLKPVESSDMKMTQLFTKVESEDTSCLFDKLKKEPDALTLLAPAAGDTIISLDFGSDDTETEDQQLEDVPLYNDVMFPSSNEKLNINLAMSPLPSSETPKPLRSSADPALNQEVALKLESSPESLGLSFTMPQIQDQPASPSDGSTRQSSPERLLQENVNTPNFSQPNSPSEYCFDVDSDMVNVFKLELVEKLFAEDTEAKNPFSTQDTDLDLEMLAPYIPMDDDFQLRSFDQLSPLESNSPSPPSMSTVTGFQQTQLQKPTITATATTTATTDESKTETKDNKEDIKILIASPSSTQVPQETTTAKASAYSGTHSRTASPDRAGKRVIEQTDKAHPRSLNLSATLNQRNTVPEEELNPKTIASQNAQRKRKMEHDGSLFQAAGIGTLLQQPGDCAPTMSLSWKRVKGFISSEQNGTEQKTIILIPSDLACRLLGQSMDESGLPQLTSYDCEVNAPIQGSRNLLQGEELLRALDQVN
Method in brief: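 Mouse HIF-1α quantified with a simple-step ELISA kit run per the manufacturer. Cell lysate concentrates from fresh material were added to wells coated with double-stranded DNA carrying HIF-1α-binding HREs. Bound HIF-1α was detected with a primary mouse anti-HIF-1α antibody and a labelled secondary anti-mouse antibody, and absorbance was read at 450 nm.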

[3] = Solubility data of synthesized compounds; format: physicochemical; settings: solvents: DMSO, ethanol, ethanolic water
[4] = read-out: IC50 (μM), viability of Ovarian cancer cell lines ID8, hypoxia induced ID8, MTT, n = 3
[5] = Mus musculus, Epithelial cell, read-out: IC50 (μM), viability of Ovarian cancer cell lines ID8, hypoxia induced ID8, MTT, 72 h, n = 3

SMILES: N.N.[Cl][Pt][Cl] [Cisplatin, reference compound]
inhibition of cell proliferation [1]: 60% | IC50 [1, 4]: 8.5 ± 0.23 µM | IC50 ([1]; read-out: IC50 (μM), viability of Ovarian cancer cell lines ID8, hypoxia induced ID8, MTT, n = 3, listed as cisplatin): 8.5 µM

IC50 [1, 5]: 23.9 ± 0.61 µM
SMILES: O=C(CN1CCOCC1)N1CCOCC1 [Compound 1a, 1,2-di (morpholin-4-yl) ethanone]

IC50 [1, 5]: 14.8 ± 0.7 µM
SMILES: O=C(CN1CCCC1)N1CCOCC1 [Compound 1b, 1-(morpholin-4-yl)-2-(pyrrolidin-1-yl) ethanone]

IC50 [1, 5]: 15.7 ± 0.64 µM
SMILES: O=C(CNc1ccccn1)N1CCOCC1 [Compound 1c, 1-(morpholin-4-yl)-2-(pyridin-2-ylamino) ethanone]
inhibition of HIF-1α [2]: significant inhibitory effects; also recorded: optimal activity; also recorded: promising activities

IC50 [1, 5]: 25.3 ± 0.82 µM | inhibition of HIF-1α [2]: lesser inhibition
SMILES: COc1cccc(NCC(=O)N2CCOCC2)c1 [Compound 1d, 2-[(3-methoxyphenyl)amino]-1-(morpholin-4-yl) ethanone]

IC50 [1, 5]: 26.4 ± 0.72 µM
SMILES: COc1ccc(NCC(=O)N2CCOCC2)cc1 [Compound 1e, 2-[(4-methoxyphenyl)amino]-1-(morpholin-4-yl)ethanone]

IC50 [1, 5]: 158.4 ± 0.66 µM
SMILES: COc1ccccc1NCC(=O)N1CCOCC1 [Compound 1f, 2-[(2-methoxyphenyl)amino]-1-(morpholin-4-yl) ethanone]

IC50 [1, 5]: 146.1 ± 0.56 µM | solubility [3]: only soluble in DMSO
SMILES: O=C(COc1ccccc1)N1CCOCC1 [Compound 1g, 1-(morpholin-4-yl)-2-phenoxyethanone]

IC50 [1, 5]: 9.4 µM | IC50 [1, 4]: 9.41 ± 0.73 µM
SMILES: O=C(CNc1ccc(F)cc1)N1CCOCC1 [Compound 1h, 2-[(4-fluorophenyl)amino]-1-(morpholin-4-yl) ethanone]
inhibition of cell proliferation [1]: maximum inhibition | inhibition of HIF-1α [2]: significant inhibitory effects; also recorded: optimal activity; also recorded: good inhibition

IC50 [1, 5]: 11.2 ± 0.22 µM
SMILES: Cc1ccc(C(C)C)c(OCC(=O)N2CCOCC2)c1 [Compound 1i, 2-[5-methyl-2-(propan-2-yl)phenoxy]-1-(morpholin-4-yl) ethanone]
inhibition of cell proliferation [1]: maximum inhibition | inhibition of HIF-1α [2]: significant inhibitory effects; also recorded: optimal activity; also recorded: good inhibition

IC50 [1, 5]: 21.49 ± 0.11 µM | solubility [3]: only soluble in DMSO
SMILES: O=C(CNCc1ccc(Cl)cc1)N1CCOCC1 [Compound 1j, 2-[(4-chlorobenzyl)amino]-1-(morpholin-4-yl) ethanone]

IC50 [1, 5]: 64.2 ± 0.88 µM
SMILES: O=C(CNCc1ccc(F)cc1)N1CCOCC1 [Compound 1k, 2-[(4-fluorobenzyl)amino]-1-(morpholin-4-yl) ethanone]

IC50 [1, 5]: 15.6 µM | IC50 [1, 4]: 15.6 ± 0.77 µM
SMILES: O=C(CNc1nnc(-c2ccccc2)o1)N1CCOCC1 [Compound 1l, 1-(morpholin-4-yl)-2-[(5-phenyl-1,3,4-oxadiazol-2-yl)amino] ethanone]
inhibition at 50 µM ([1]; Mus musculus, ID8, read-out: inhibition of cell proliferation): 60%

IC50 [1, 5]: 32.4 ± 0.67 µM
SMILES: O=C(CSc1nc2ccccc2s1)N1CCOCC1 [Compound 1m, 2-(1,3-benzothiazol-2-ylsulfanyl)-1-(morpholin-4-yl) ethanone]

IC50 [1, 5]: 47.9 ± 0.75 µM | solubility [3]: only soluble in DMSO
SMILES: O=C(CNCc1ccccc1)N1CCOCC1 [Compound 1n, 2-(benzylamino)-1-(morpholin-4-yl) ethanone]
